Measurements taken from ChEMBL document CHEMBL3797186, “Single Residue Substitutions That Confer Voltage-Gated Sodium Ion Channel Subtype Selectivity in the NaV1.7 Inhibitory Peptide GpTx-1” (J Med Chem, 2016).
Positions of bridges follow the written chain, without caps; N, C: chain ends. Non-standard residues stand in square brackets, D forms with d. Residues, ends and D or L forms follow the SMILES beside them. Ala(indol-2-yl) = N[C@@H](Cc1cc2ccccc2[nH]1)C(=O)O

Key:
Format in all cases: cell-based
[1] = molecular target: T1, Sodium channel protein type 9 subunit alpha (Homo sapiens, UniProt Q15858); assay: Inhibition of human Nav1.7 expressed in HEK293 cells assessed as inward peak current by ion-works quattro patch clamp electrophysiology method
T1 sequence (Q15858 whole entry): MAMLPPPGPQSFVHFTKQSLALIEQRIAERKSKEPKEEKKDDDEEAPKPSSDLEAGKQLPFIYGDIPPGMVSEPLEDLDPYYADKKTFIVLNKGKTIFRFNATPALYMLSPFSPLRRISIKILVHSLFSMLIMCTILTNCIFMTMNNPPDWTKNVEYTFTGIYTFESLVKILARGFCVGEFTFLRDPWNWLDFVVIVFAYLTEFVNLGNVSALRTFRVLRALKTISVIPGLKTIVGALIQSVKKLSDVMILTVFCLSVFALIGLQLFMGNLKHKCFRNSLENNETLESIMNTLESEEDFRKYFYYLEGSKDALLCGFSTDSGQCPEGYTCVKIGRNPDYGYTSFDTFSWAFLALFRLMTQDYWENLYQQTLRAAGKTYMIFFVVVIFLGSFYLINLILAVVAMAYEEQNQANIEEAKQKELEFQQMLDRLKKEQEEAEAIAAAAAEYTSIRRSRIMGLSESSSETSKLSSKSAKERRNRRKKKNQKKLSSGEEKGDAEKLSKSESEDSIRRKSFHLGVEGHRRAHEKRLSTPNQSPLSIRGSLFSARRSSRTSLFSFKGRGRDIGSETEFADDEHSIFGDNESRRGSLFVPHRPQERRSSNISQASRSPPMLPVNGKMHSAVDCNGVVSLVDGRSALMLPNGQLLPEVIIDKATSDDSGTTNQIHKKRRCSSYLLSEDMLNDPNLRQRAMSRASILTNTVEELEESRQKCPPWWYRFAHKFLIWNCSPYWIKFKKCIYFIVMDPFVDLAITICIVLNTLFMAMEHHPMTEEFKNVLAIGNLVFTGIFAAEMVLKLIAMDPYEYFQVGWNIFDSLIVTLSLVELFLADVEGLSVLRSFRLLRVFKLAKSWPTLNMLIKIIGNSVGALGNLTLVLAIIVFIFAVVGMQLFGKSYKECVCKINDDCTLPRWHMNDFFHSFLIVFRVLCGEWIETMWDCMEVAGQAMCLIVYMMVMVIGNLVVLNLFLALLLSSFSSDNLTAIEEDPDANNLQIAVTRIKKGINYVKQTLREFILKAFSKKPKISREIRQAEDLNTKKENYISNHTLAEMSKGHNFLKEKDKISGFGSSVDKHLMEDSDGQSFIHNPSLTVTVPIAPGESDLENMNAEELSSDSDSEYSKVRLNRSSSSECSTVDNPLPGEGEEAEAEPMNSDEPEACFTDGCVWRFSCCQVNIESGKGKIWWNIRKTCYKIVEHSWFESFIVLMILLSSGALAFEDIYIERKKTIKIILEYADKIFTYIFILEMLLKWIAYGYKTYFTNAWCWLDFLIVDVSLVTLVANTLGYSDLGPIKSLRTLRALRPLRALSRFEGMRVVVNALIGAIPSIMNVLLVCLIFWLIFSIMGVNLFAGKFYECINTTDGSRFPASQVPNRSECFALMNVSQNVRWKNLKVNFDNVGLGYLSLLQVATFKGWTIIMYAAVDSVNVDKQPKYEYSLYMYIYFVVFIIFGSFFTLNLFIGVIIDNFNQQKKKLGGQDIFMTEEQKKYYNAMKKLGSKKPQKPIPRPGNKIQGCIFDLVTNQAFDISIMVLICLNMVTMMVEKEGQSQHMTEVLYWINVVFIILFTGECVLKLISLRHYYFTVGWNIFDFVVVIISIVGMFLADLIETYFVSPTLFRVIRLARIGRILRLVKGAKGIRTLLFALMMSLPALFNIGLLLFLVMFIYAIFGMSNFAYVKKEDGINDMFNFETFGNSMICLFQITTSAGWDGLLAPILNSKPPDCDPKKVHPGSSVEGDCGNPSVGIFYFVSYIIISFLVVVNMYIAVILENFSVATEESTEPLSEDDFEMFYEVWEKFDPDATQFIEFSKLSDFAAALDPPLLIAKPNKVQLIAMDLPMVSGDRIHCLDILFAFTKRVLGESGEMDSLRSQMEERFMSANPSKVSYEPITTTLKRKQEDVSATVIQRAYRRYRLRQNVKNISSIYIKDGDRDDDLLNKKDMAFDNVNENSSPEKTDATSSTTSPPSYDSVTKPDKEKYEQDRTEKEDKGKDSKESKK

[2] = molecular target: T2, Sodium channel protein type 5 subunit alpha (Homo sapiens, UniProt Q14524); assay: Inhibition of human Nav1.5 expressed in HEK293 cells assessed as inward peak current by ion-works quattro patch clamp electrophysiology method
T2 sequence (Q14524 whole entry): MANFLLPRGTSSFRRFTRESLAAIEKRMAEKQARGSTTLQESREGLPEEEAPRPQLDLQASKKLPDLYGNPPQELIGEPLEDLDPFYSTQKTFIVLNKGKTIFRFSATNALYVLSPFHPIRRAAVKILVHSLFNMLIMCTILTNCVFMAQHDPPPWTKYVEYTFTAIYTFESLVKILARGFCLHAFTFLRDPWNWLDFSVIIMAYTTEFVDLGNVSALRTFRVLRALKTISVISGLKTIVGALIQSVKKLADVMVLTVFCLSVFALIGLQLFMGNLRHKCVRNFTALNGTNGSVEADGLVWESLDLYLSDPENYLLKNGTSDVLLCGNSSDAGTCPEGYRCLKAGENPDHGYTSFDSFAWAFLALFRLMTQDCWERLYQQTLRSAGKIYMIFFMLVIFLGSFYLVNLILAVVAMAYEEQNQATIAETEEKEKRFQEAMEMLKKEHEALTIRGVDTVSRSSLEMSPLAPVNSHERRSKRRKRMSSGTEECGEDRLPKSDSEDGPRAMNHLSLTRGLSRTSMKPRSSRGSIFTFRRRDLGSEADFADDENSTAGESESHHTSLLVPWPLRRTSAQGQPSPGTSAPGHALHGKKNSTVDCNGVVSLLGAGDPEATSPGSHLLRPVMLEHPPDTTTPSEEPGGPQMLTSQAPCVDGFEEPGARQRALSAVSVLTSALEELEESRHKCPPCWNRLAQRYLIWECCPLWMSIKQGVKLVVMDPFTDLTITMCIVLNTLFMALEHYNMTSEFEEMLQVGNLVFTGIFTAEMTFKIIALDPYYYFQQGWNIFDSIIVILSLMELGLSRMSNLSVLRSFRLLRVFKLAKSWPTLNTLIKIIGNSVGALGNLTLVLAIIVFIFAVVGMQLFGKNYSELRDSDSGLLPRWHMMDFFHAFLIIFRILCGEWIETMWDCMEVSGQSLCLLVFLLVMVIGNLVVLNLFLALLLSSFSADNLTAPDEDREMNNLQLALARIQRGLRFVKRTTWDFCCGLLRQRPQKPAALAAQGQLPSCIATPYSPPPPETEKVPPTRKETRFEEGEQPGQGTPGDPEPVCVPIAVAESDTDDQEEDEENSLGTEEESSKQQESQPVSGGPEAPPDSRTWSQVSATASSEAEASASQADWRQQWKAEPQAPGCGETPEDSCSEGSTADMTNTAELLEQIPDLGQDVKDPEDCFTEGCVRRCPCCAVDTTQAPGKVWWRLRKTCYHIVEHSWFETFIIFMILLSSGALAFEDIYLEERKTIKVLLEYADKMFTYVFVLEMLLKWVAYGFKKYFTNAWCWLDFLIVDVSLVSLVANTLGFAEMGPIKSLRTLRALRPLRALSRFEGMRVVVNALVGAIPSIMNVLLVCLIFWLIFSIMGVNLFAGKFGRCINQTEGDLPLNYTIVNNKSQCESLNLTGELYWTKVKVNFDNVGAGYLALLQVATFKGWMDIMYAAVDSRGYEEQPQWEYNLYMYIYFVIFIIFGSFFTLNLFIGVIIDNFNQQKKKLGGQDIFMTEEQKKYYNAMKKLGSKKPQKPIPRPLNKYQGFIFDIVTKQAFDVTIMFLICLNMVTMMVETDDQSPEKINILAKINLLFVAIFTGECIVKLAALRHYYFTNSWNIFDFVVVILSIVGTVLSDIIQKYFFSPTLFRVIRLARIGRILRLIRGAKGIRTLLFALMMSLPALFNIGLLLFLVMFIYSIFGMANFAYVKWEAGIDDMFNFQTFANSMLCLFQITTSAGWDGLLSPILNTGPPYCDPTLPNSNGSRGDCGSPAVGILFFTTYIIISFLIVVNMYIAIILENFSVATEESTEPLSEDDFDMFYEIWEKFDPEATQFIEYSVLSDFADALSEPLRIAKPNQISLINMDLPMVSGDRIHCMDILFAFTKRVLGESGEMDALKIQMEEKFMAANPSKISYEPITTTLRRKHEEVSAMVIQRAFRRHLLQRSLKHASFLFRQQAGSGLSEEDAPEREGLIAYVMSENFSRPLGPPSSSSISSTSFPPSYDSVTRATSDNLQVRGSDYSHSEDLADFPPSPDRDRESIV
Method in brief: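 Stable HEK293 line expressing human NaV1.5, recorded by population patch clamp on the IonWorks Quattro.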

[3] = molecular target: T1, Sodium channel protein type 9 subunit alpha; assay: Inhibition of human Nav1.7 expressed in HEK293 cells by whole cell patch clamp electrophysiology method
[4] = molecular target: T2, Sodium channel protein type 5 subunit alpha; assay: Inhibition of human Nav1.5 expressed in HEK293 cells by whole cell patch clamp electrophysiology method
Method in brief: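 Stable HEK293 line expressing human NaV1.5, recorded on the PatchXpress 7000A. Percent inhibition versus concentration was pooled from at least 10 cells, with two to three points per concentration. The pooled set was fitted with a four-parameter Hill equation to give a single IC50 curve.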

Compound | IC50 [1] | IC50 [2] | IC50 [3] | IC50 [4]
CC[C@H](C)[C@@H]1NC(=O)[C@@H]2CSSC[C@@H]3NC(=O)[C@H](C(C)C)NC(=O)[C@H](CC(C)C)NC(=O)[C@H](CC(N)=O)NC(=O)[C@@H]4CCCN4C(=O)[C@H](CCCCN)NC(=O)[C@H](CSSC[C@H](NC(=O)[C@@H](N)CC(=O)O)C(=O)N[C@@H](CC(C)C)C(=O)NCC(=O)N[C@@H](Cc4ccccc4)C(=O)N[C@@H](CCSC)C(=O)N[C@@H](CCCNC(=N)N)C(=O)N[C@@H](CCCCN)C(=O)N2)NC(=O)[C@H](CSSC[C@@H](C(=O)N[C@@H](CCCCN)C(=O)N[C@@H](Cc2ccc(O)cc2)C(=O)N[C@H](C(=O)N[C@@H](Cc2ccccc2)C(N)=O)C(C)C)NC(=O)[C@H](Cc2c[nH]c4ccccc24)NC(=O)[C@H](CCCCN)NC(=O)[C@H](Cc2cnc[nH]2)NC(=O)[C@H]([C@@H](C)O)NC(=O)[C@H](CCCNC(=N)N)NC(=O)[C@H](CO)NC3=O)NC(=O)[C@H](CCCCN)NC(=O)[C@H](CC(=O)O)NC(=O)[C@H](CC(N)=O)NC(=O)[C@H](CC(=O)O)NC(=O)[C@@H]2CCCN2C1=O (H-DCLGFMRKCIPDNDKCCKPNLVCSRTHKWCKYVF-NH2; disulfide 2-17, 9-23, 16-30) | 360 nM | > 5000 nM | 1.6 nM | 15900 nM
CC[C@H](C)[C@@H]1NC(=O)[C@@H]2CSSC[C@@H]3NC(=O)[C@H](C(C)C)NC(=O)[C@H](CC(C)C)NC(=O)[C@H](CC(N)=O)NC(=O)[C@@H]4CCCN4C(=O)[C@H](Cc4cc5ccccc5[nH]4)NC(=O)[C@H](CSSC[C@H](NC(=O)[C@@H](N)CC(=O)O)C(=O)N[C@@H](CC(C)C)C(=O)NCC(=O)N[C@@H](Cc4ccccc4)C(=O)N[C@@H](CCSC)C(=O)N[C@@H](CCCNC(=N)N)C(=O)N[C@@H](CCCCN)C(=O)N2)NC(=O)[C@H](CSSC[C@@H](C(=O)N[C@@H](CCCCN)C(=O)N[C@@H](Cc2ccc(O)cc2)C(=O)N[C@H](C(=O)N[C@@H](Cc2ccccc2)C(N)=O)C(C)C)NC(=O)[C@H](Cc2c[nH]c4ccccc24)NC(=O)[C@H](CCCCN)NC(=O)[C@H](Cc2cnc[nH]2)NC(=O)[C@H]([C@@H](C)O)NC(=O)[C@H](CCCNC(=N)N)NC(=O)[C@H](CO)NC3=O)NC(=O)[C@H](CCCCN)NC(=O)[C@H](CC(=O)O)NC(=O)[C@H](CC(N)=O)NC(=O)[C@H](CC(=O)O)NC(=O)[C@@H]2CCCN2C1=O (H-DCLGFMRKCIPDNDKCC[Ala(indol-2-yl)]PNLVCSRTHKWCKYVF-NH2; disulfide 2-17, 9-23, 16-30) | 180 nM | > 5000 nM | 18 nM | > 10000 nM
CC[C@H](C)[C@@H]1NC(=O)[C@@H]2CSSC[C@@H]3NC(=O)[C@H](Cc4c[nH]c5ccccc45)NC(=O)[C@H](CC(C)C)NC(=O)[C@H](CC(N)=O)NC(=O)[C@@H]4CCCN4C(=O)[C@H](CCCNC(=N)N)NC(=O)[C@H](CSSC[C@H](NC(=O)[C@@H](N)CC(=O)O)C(=O)N[C@@H](CC(C)C)C(=O)NCC(=O)N[C@@H](Cc4ccccc4)C(=O)N[C@@H](CCSC)C(=O)N[C@@H](CCCNC(=N)N)C(=O)N[C@@H](CCCCN)C(=O)N2)NC(=O)[C@H](CSSC[C@@H](C(=O)N[C@@H](CCCCN)C(=O)N[C@@H](Cc2ccc(O)cc2)C(=O)N[C@H](C(=O)N[C@@H](Cc2ccccc2)C(N)=O)C(C)C)NC(=O)[C@H](Cc2c[nH]c4ccccc24)NC(=O)[C@H](CCCCN)NC(=O)[C@H](Cc2cnc[nH]2)NC(=O)[C@H]([C@@H](C)O)NC(=O)[C@H](CCCNC(=N)N)NC(=O)[C@H](CO)NC3=O)NC(=O)[C@H](CCCCN)NC(=O)[C@H](CC(=O)O)NC(=O)[C@H](CC(N)=O)NC(=O)[C@H](CC(=O)O)NC(=O)[C@@H]2CCCN2C1=O (H-DCLGFMRKCIPDNDKCCRPNLWCSRTHKWCKYVF-NH2; disulfide 2-17, 9-23, 16-30) | 60 nM | > 5000 nM | 42 nM | 3200 nM
CC[C@H](C)[C@@H]1NC(=O)[C@@H]2CSSC[C@@H]3NC(=O)[C@H](C(C)C)NC(=O)[C@H](CC(C)C)NC(=O)[C@H](CC(N)=O)NC(=O)[C@@H]4CCCN4C(=O)[C@H](CCCNC(N)=O)NC(=O)[C@H](CSSC[C@H](NC(=O)[C@@H](N)CC(=O)O)C(=O)N[C@@H](CC(C)C)C(=O)NCC(=O)N[C@@H](Cc4ccccc4)C(=O)N[C@@H](CCSC)C(=O)N[C@@H](CCCNC(=N)N)C(=O)N[C@@H](CCCCN)C(=O)N2)NC(=O)[C@H](CSSC[C@@H](C(=O)N[C@@H](CCCCN)C(=O)N[C@@H](Cc2ccc(O)cc2)C(=O)N[C@H](C(=O)N[C@@H](Cc2ccccc2)C(N)=O)C(C)C)NC(=O)[C@H](Cc2c[nH]c4ccccc24)NC(=O)[C@H](CCCCN)NC(=O)[C@H](Cc2cnc[nH]2)NC(=O)[C@H]([C@@H](C)O)NC(=O)[C@H](CCCNC(=N)N)NC(=O)[C@H](CO)NC3=O)NC(=O)[C@H](CCCCN)NC(=O)[C@H](CC(=O)O)NC(=O)[C@H](CC(N)=O)NC(=O)[C@H](CC(=O)O)NC(=O)[C@@H]2CCCN2C1=O | 180 nM | > 5000 nM | 1.9 nM | > 10000 nM
CSCC[C@@H]1NC(=O)[C@H](Cc2ccccc2)NC(=O)CNC(=O)[C@H](CC(C)C)NC(=O)[C@@H](NC(=O)[C@@H](N)CC(=O)O)CSSC[C@@H]2NC(=O)[C@@H]3CSSC[C@@H](C(=O)N[C@@H](CCCCN)C(=O)N[C@@H](Cc4ccc(O)cc4)C(=O)N[C@H](C(=O)N[C@@H](Cc4ccccc4)C(N)=O)C(C)C)NC(=O)[C@H](Cc4c[nH]c5ccccc45)NC(=O)[C@H](CCCCN)NC(=O)[C@H](Cc4cnc[nH]4)NC(=O)[C@H]([C@@H](C)O)NC(=O)[C@H](CCCNC(=N)N)NC(=O)[C@H](CO)NC(=O)[C@H](CSSC[C@H](NC(=O)[C@H](CCCCN)NC(=O)[C@H](CCCNC(=N)N)NC1=O)C(=O)N[C@@H](CC(N)=O)C(=O)N1CCC[C@H]1C(=O)N[C@@H](CC(=O)O)C(=O)N[C@@H](CC(N)=O)C(=O)N[C@@H](CC(=O)O)C(=O)N[C@@H](CCCCN)C(=O)N3)NC(=O)[C@H](C(C)C)NC(=O)[C@H](CC(C)C)NC(=O)[C@H](CC(N)=O)NC(=O)[C@@H]1CCCN1C(=O)[C@H](CCCNC(=N)N)NC2=O (H-DCLGFMRKCNPDNDKCCRPNLVCSRTHKWCKYVF-NH2; disulfide 2-17, 9-23, 16-30) | 330 nM | > 5000 nM | 1.9 nM | > 10000 nM
